# Assay results from ChEMBL document CHEMBL1122206, “Use of adenine nucleotide derivatives to assess the potential of exo-active-site-directed reagents as species- or isozyme-specific enzyme inactivators. 5. Interactions of adenosine 5'-triphosphate derivatives with rat pyruvate kinases, Escherichia coli thymidine kinase, and yeast and rat …” (1982).
# What was measured:
# [1] = molecular target: T1, Hexokinase-2 (Rattus norvegicus) (UniProt P27881); assay: Substrate activity against Rat hexokinase II as 1:1 Mg complex at 5.0 mM
# T1 sequence (whole entry): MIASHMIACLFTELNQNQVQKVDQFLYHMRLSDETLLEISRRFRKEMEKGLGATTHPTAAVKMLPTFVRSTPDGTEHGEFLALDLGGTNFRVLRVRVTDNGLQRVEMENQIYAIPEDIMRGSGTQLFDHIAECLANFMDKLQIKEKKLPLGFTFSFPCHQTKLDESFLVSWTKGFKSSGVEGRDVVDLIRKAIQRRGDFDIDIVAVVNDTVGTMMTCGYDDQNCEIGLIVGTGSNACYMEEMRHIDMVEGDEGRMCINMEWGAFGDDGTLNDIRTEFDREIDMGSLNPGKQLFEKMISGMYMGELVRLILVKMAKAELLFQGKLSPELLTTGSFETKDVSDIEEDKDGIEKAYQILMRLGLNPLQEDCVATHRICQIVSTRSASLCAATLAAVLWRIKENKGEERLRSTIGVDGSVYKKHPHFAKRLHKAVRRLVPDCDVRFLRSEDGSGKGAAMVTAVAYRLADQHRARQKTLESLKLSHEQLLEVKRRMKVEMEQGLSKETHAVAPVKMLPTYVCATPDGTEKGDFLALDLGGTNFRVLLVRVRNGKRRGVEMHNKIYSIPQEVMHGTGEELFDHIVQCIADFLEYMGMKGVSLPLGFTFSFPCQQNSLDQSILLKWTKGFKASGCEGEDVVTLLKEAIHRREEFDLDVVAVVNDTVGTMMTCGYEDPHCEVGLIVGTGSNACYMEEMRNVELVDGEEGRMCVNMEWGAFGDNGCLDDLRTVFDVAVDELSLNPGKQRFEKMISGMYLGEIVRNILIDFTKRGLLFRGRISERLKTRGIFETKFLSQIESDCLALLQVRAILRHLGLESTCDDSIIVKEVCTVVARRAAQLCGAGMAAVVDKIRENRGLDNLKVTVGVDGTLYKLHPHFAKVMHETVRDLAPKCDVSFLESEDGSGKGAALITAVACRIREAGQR
# How it was run: (§1)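 Hexokinase activity read at 22 °C as A340 change, coupled to glucose-6-phosphate dehydrogenase, in 0.05 M Tris-HCl pH 7.6 with 6.6 mM MgCl2, 10 mM α-D-glucose and 0.93 mM NADP. Donor was 5.0 mM MgATP derivative (1:1 Mg complex) in place of ATP. Yeast HK was isoelectric-focused. Rat HK I and III came from electrofocused liver extract, HK II from dialysed muscle extract.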
# Saccharomyces cerevisiae [2] = assay: Time dependent inhibition of hexokinase activity after 6 hr, at 22 degrees celsius, with 5 mM ATP derivative in yeast.
# [3] = Tested for the velocity of 2.8 mM compound relative to that of 2.8 mM MgATP in the assay
# How it was run: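 E. coli TK substrate test. 0.5 h after adding inhibitor, the mixture was diluted to 2.8 mM derivative in thymidine assay medium without ATP and with 1.42 mM MnCl2. Incubated 15 min at 37 °C, in the linear range. [14C]TMP formed was compared with that from 2.8 mM ATP under the same conditions.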
# [4] = molecular target: T2, Hexokinase-1 (Rattus norvegicus) (UniProt P05708); assay: Substrate activity for rat hexokinase I as 1:1 Mg complex at 5.0 mM; how it was run: as §1
# T2 sequence (whole entry): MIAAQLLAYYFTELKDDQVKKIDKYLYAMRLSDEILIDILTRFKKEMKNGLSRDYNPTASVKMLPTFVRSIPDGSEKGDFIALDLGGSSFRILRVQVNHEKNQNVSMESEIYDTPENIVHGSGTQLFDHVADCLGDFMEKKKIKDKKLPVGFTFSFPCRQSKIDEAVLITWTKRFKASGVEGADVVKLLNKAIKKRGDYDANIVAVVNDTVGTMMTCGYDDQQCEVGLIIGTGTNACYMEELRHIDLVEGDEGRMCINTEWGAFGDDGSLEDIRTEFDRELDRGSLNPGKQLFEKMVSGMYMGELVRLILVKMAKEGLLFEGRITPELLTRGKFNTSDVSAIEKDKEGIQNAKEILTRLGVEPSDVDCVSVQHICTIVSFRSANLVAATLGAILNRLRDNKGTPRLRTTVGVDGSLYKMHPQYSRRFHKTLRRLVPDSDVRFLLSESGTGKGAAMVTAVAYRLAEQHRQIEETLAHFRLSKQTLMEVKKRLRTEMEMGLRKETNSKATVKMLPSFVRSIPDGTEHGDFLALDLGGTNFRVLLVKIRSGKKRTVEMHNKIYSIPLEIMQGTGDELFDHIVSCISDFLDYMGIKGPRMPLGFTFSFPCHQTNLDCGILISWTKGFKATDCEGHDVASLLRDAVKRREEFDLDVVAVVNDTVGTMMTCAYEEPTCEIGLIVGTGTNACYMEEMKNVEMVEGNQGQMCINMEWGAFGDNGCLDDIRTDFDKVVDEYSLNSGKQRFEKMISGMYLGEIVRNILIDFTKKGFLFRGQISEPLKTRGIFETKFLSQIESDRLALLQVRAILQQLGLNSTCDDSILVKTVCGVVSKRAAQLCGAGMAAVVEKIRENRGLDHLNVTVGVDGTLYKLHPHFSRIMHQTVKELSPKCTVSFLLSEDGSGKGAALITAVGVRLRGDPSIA
# [5] = molecular target: Thymidine kinase (Escherichia coli) (UniProt P23331); assay: Compound was tested for the loss of thymidine kinase activity from Escherichia coli after 6 hr at 0 degrees C at 10 mM
# Sequence of Thymidine kinase (Escherichia coli) (P23331 whole entry, looked up): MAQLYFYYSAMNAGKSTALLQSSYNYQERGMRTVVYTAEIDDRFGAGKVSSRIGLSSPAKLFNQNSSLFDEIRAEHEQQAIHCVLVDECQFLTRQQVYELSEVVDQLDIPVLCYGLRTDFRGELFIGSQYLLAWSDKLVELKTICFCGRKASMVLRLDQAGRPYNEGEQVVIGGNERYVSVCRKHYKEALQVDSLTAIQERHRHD
# [6] = molecular target: Thymidine kinase (Escherichia coli) (UniProt P23331); assay: Compound was tested for the initial inhibition of thymidine kinase by 1.4 mM compound in the presence of 5.7 mM ATP
# [7] = molecular target: T3, Hexokinase-3 (Rattus norvegicus) (UniProt P27926); assay: Substrate activity for rat hexokinase III as 1:1 Mg complex at 5.0 mM; how it was run: as §1
# T3 sequence (whole entry): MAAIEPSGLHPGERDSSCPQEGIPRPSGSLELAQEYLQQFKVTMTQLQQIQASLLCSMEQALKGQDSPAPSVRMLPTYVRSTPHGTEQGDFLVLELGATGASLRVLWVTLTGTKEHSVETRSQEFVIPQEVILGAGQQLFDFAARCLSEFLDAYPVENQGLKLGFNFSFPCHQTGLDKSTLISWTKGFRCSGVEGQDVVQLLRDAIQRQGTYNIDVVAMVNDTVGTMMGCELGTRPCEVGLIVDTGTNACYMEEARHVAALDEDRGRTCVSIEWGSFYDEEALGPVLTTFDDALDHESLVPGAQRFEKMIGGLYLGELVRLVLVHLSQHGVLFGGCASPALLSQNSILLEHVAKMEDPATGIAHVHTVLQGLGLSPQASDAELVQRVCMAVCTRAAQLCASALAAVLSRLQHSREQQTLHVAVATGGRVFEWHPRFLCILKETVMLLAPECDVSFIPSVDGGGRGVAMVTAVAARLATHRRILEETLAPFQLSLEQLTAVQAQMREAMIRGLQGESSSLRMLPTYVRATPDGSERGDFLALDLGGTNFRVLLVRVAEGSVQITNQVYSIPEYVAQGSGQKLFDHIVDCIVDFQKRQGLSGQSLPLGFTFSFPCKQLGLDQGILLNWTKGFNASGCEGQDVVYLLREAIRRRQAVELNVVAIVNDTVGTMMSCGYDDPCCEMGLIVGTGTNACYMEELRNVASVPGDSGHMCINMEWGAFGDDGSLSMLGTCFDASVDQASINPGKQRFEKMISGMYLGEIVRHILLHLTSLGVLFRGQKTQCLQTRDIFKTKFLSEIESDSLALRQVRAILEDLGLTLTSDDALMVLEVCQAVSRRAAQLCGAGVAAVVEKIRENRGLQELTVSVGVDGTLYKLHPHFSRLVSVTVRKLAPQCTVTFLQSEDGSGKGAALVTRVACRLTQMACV
# [8] = molecular target: T3, Hexokinase-3 (Rattus norvegicus); assay: Time dependent inhibition of Hexokinase type III activity after 6 hr, at 22 degrees celsius, at 5 mM compound
# Saccharomyces cerevisiae [9] = assay: Substrate activity against yeast hexokinase as 1:1 Mg complexes at 5.0 mM; how it was run: as §1
# Saccharomyces cerevisiae [10] = assay: Compound was tested for time dependent inhibition of hexokinase activity after 6 hr, at 22 degrees celsius, with 5 mM ATP derivative in yeast hexokinase
# [11] = molecular target: Thymidine kinase (Escherichia coli) (UniProt P23331); assay: Compound was tested for the initial inhibition of thymidine kinase by 1.4 mM compound in the presence of 5.7 mM ATP in Escherichia coli
# [12] = molecular target: T2, Hexokinase-1 (Rattus norvegicus); assay: Time dependent inhibition of Hexokinase type I activity after 6 h, at 22 degrees celsius, at 5 mM compound
# [13] = molecular target: Thymidine kinase (Escherichia coli) (UniProt P23331); assay: Compound was tested for the lose of thymidine kinase activity after 6 hr, at 0 degrees celsius, with 10 mM ATP derivative. values were expressed in percent
# [14] = molecular target: T1, Hexokinase-2 (Rattus norvegicus); assay: Time dependent inhibition of hexokinase 2 activity after 6 h, at 5 mM compound
# [15] = molecular target: T3, Hexokinase-3 (Rattus norvegicus); assay: Time dependent inhibition of Hexokinase type III activity after 6 h, at 22 degrees celsius, at 5 mM
# [16] = Compound was tested for substrate constants with yeast hexokinase. Maximal velocity Vmax was reported
# How it was run: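 Hexokinase KM and Vmax taken from linear double-reciprocal plots of initial velocity vs. nucleotide level. Assays at 22 °C, coupled to glucose-6-phosphate dehydrogenase (A340), in 0.05 M Tris-HCl pH 7.6 with 6.6 mM MgCl2, 10 mM glucose and 0.93 mM NADP. Yeast HK was isoelectric-focused. Rat HK I and III came from liver, HK II from muscle (male Sprague-Dawley).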
# [17] = Substrate concentration for half maximal velocity was reported for yeast hexokinase
# How it was run: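 Coupled glucose-6-phosphate dehydrogenase/NADP assay: A340 rate at 22 °C in 0.05 M Tris-HCl pH 7.6 with 6.6 mM MgCl2, 10 mM α-D-glucose and 0.93 mM NADP, nucleotide varied. KM was taken from linear double-reciprocal plots. Rat HK I and III came from electrofocused, dialysed liver extract, HK II from dialysed muscle extract, and yeast HK was isoelectric-focused.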
SMILES,Relative velocity [1],inhibition (Saccharomyces cerevisiae [2]) [%],Velocity [3] [%],Relative velocity [4],inhibition [5] [%],inhibition [6] [%],Relative velocity [7],inhibition [8] [%],Relative velocity (Saccharomyces cerevisiae [9]),inhibition (Saccharomyces cerevisiae [10]) [%],inhibition [11] [%],inhibition [12] [%],inhibition [13] [%],inhibition [14] [%],inhibition [15] [%],Vmax [16] [%],Km [17] [µM]
O=C(CI)NCCCCCNc1ncnc2c1ncn2[C@@H]1O[C@H](COP(=O)(O)OP(=O)(O)OP(=O)(O)O)[C@@H](O)[C@H]1O,0.6,0,13,0.92,0,26,1.31,0,0.75,–,–,–,–,–,–,–,–
CN(CCCCCCN(C)c1ncnc2c1ncn2[C@@H]1O[C@H](COP(=O)(O)OP(=O)(O)OP(=O)(O)O)[C@@H](O)[C@H]1O)C(=O)CCCCCCNC(=O)CI,0.85,–,57,1.66,–,–,2.06,–,0.94,0,16,0,0,0,–,–,–
CN(CCCN(C)C(=O)CCCCNc1ncnc2c1ncn2[C@@H]1O[C@H](COP(=O)(O)OP(=O)(O)OP(=O)(O)O)[C@@H](O)[C@H]1O)C(=O)CCCCNC(=O)CI,–,0,> 34,–,51,5,–,–,–,–,–,0,–,0,0,–,–
CN(CCCCN(C)C(=O)CCCCNc1ncnc2c1ncn2[C@@H]1O[C@H](COP(=O)(O)OP(=O)(O)OP(=O)(O)O)[C@@H](O)[C@H]1O)C(=O)CCCCNC(=O)CI,–,0,34,–,0,9,–,–,–,–,–,0,–,0,0,–,–
CN(CCCCN(C)c1ncnc2c1ncn2[C@@H]1O[C@H](COP(=O)(O)OP(=O)(O)OP(=O)(O)O)[C@@H](O)[C@H]1O)C(=O)CCCCCNC(=O)OCc1ccccc1,–,–,–,–,–,–,–,–,–,–,–,–,–,–,–,75,300
O=C(CI)NCCCCC(=O)NCCCCCCNc1ncnc2c1ncn2[C@@H]1O[C@H](COP(=O)(O)OP(=O)(O)OP(=O)(O)O)[C@@H](O)[C@H]1O,–,0,39,–,0,12,–,–,–,–,–,0,–,0,0,–,–
O=C(CI)NCCCCCC(=O)NCCCNc1ncnc2c1ncn2[C@@H]1O[C@H](COP(=O)(O)OP(=O)(O)OP(=O)(O)O)[C@@H](O)[C@H]1O,0.57,0,> 39,0.79,74,13,1.04,–,1.06,–,–,0,–,–,0,–,–
O=C(CI)NCCCCCCC(=O)NCCCNc1ncnc2c1ncn2[C@@H]1O[C@H](COP(=O)(O)OP(=O)(O)OP(=O)(O)O)[C@@H](O)[C@H]1O,–,0,> 25,–,58,28,–,–,–,–,–,0,–,0,–,–,–
CN(CCCCN(C)C(=O)CCCNc1ncnc2c1ncn2[C@@H]1O[C@H](COP(=O)(O)OP(=O)(O)OP(=O)(O)O)[C@@H](O)[C@H]1O)C(=O)CCCNC(=O)CI,–,0,14,–,0,12,–,–,–,–,–,0,–,0,0,–,–
